# TRPC4 act – opens the mouse TRPC4 cation channel; Q9QUQ5; HEK293 TRPC4beta/mu-opioid, Fluo4 calcium fluorescence; hits give high values; B-score at 10 µM; 310,000 tested, 0.49% active;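 active means B-score above 5 SD of library B-scores, and initial fluorescence ratio not above library mean plus 5 SD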;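 further: positive B-score marks a calcium rise read as TRPC4 activation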
# Target sequence (Q9QUQ5 whole entry, looked up): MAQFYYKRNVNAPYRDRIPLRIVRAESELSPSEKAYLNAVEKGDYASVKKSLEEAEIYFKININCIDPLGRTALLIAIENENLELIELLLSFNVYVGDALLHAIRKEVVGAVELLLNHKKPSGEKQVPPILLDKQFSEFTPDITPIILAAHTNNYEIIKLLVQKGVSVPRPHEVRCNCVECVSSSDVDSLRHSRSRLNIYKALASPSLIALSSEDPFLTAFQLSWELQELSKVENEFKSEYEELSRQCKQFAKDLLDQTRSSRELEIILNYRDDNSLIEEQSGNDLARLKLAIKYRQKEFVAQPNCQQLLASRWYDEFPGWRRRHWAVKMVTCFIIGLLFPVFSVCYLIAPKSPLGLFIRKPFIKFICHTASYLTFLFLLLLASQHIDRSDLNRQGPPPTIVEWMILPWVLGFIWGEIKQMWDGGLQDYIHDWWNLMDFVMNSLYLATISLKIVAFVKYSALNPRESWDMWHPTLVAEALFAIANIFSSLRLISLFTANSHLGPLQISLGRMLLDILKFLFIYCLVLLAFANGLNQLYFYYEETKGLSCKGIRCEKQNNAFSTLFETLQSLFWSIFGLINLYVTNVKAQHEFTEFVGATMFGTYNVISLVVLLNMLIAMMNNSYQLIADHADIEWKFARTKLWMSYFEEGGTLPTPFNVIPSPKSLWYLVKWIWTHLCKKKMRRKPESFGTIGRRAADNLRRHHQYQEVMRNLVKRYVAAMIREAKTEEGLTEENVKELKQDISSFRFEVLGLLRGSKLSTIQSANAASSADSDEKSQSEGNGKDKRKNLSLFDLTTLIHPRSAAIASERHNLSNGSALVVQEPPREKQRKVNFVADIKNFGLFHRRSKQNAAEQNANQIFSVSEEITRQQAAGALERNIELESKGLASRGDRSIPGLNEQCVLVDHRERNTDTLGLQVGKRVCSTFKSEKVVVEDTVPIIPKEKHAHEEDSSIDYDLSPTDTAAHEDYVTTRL
#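 System – HEK293 cells stably co-expressing mouse TRPC4beta and mu-opioid receptor · Signal – Fluo4 calcium-sensitive dye fluorescence, kinetic, 1 Hz baseline · Benchmarks – buffer (low) and maximal DAMGO (high) · Read-out – B score of integrated fluorescence ratio per well · Incubation – dye loading 45 min room temperature, 110 s kinetic read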
# Yeast superoxide – yeast age-related superoxide inhibition as caloric restriction mimetic | S. cerevisiae aged cells, superoxide DHE fluorescence; hits give low values | superoxide response (% of plate mean), % at 10 µM | 330,000 tested, 0.18% active;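 active means superoxide response under a set limit, about three screen SD below normal, cut at about 65% in these data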;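 further: yeast aged for seven days with compound at 30 °C before DHE staining; 100% = average MFI of all compound-treated wells on the plate with controls excluded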
# TRPC6 inh – inhibitors of mouse TRPC6 channel | Q61143 | 310,000 tested, 1.1% active | B-score at 10 µM | AID 2553 | HEK293-TRPC6, membrane potential dye, ACh-evoked depolarization; hits give low values;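 active means B-score under library mean minus 3 SD, initial fluorescence not abnormally high, positive integrated signal ratio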;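 further: B-score derived from integrated fluorescence ratio over the kinetic read; more negative B-score means stronger inhibition of depolarization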
# TRPC4 PAM – allosteric potentiators of mouse TRPC4 channel; 310,000 tested, 0.42% active; HEK293 TRPC4beta/mu-opioid, DAMGO EC20, Fluo-4 Ca2+ flux; hits give high values; AID 2227; Q9QUQ5; B-score at 10 µM;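 active means B-score of calcium response area above 5 SD of library B-scores, with initial fluorescence ratio within 5 SD of library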;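 further: B-score of integrated fluorescence ratio over time as area under calcium response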
# TRPC4 inh – TRPC4 (mouse) channel inhibition; HEK293 TRPC4beta/mu-opioid, DAMGO-evoked Fluo4 calcium flux; hits give low values; B-score at 10 µM; 300,000 tested, 0.39% active;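 active means B-score over 3 SD under the library average, no early fluorescence shift, positive overall ratio signal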
#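 Assay system: HEK293 cells with stable TRPC4beta plus mu-opioid receptor expression; Probe or stimulus: DAMGO in two steps, submaximal then maximal; Dosing: single-point compound dosing; Measured by: Fluo4 calcium-dye fluorescence, kinetic read; Read-out basis: B score from integrated Fluo4 fluorescence ratio.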
# TRPC6 activator – activates the mouse TRPC6 cation channel; Q61143; HEK293-TRPC6 membrane potential dye fluorescence; hits give high values; B-score at 10 µM; 310,000 tested, 0.13% active; AID 2550;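 active means B-score of the integrated fluorescence ratio above library mean plus 3 SD, and starting fluorescence ratio within library mean plus 5 SD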;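 further: higher score means more depolarization so channel activation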
# TRPC4 spec 2 – mouse TRPC4 off-target activity of TRPC6 inhibitors, second screen; 920 tested, 42% active; inhibition, % at 10 µM; AID 2776; HEK293 TRPC4/MOR, membrane potential dye fluorescence; channel activated by saturating DAMGO dose; shares compounds with TRPC6 inh;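 active means compounds whose fluorescence signal differed from control wells by over 3 SD, either direction, in both duplicate plates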
# TRPC4 spec – tests whether TRPC6 inhibitors also affect mouse TRPC4 | shares compounds with TRPC6 inh | HEK293 TRPC4/mu-opioid, membrane potential fluorescence | activity change, negative = inhibition, % at 10 µM | 920 tested, 61% active;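 active means rise or fall in signal beyond 3 SD of buffer-only wells in both replicate plates, either sign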;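 further: integrated kinetic ratio of fluorescence range over baseline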
# HEK293 MPD ctr 2-1 – second counter-screen for TRPC6 inhibitors: parental HEK293 cells. shares compounds with TRPC6 inh. parental HEK293 membrane potential dye fluorescence; maximal acetylcholine challenge after compound addition. signal change vs control, % at 10 µM. 920 tested, 31% active;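 active means membrane potential signal moving either way by over 3 SD of the maximum-effect control, in both duplicate plates, meaning non-specific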
# HEK293 MPD ctr-1 – checks TRPC6 inhibitor effects in parental HEK293 cells | shares compounds with TRPC6 inh | parental HEK293 membrane potential dye fluorescence | membrane potential signal change, % at 10 µM | 920 tested, 60% active;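 active means membrane potential signal shifting up or down by more than 3 SD of buffer-only wells, on both duplicate plates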
# HEK293 MPD ctr-2 – counter-screen for TRPC6 modulators: effect in parental HEK293 cells | shares compounds with TRPC6 inh | 2,400 tested, 51% active | membrane potential dye fluorescence | membrane potential signal change, % at 10 µM | AID 488924;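 active means membrane potential signal moves up or down beyond 5 SD from buffer-only wells, on both duplicate plates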
# HEK293 MPD ctr 2-2 – second check of TRPC6 modulator effects in parental HEK293 cells; shares compounds with TRPC6 inh; membrane potential dye fluorescence; after compound, maximal acetylcholine stimulation; inhibition, % at 10 µM; 2,400 tested, 14% active; AID 488926;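 active means membrane potential signal drops by more than 5 SD from the mean control signal, in both duplicate plates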;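 further: plate controls were acetylcholine ECmax control wells for no effect and buffer only wells for full effect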
# TRPC4/MOR mod – mouse TRPC4 off-target activity of TRPC6 modulators. shares compounds with TRPC6 inh. HEK293 TRPC4/mu-opioid, membrane potential fluorescence. percent change from control (negative = decrease, positive = increase), % at 10 µM. 2,400 tested, 69% active. AID 488927;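 active means membrane potential signal moved up or down beyond 5 SD of buffer control wells, in both duplicate plates, actives on both sides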;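 further: plate controls were assay buffer wells for no effect and DAMGO maximal-effect wells for full effect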
# TRPC4/MOR inh 2 – mouse TRPC4 off-target activity of TRPC6 modulators, second screen; shares compounds with TRPC6 inh; HEK293 TRPC4/mu-opioid, membrane potential dye fluorescence; stimulated with maximal-effect DAMGO; inhibition, % at 10 µM; 2,400 tested, 55% active;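 active means drop in membrane potential signal beyond 5 SD of the control wells in both duplicate plates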;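 further: TRPC4 counter screen for TRPC6 hits run under conditions tuned for TRPC6 not TRPC4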
# TRPC6 inh conf – mouse TRPC6 inhibitor confirmation | inhibition, % at 10 µM | shares compounds with TRPC6 inh | HEK293-TRPC6, membrane potential dye, ACh-evoked depolarization | 3,300 tested, 43% active;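 active means fluorescence ratio falls more than 5 SD below the full-stimulation control mean, in both duplicate runs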;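 further: integrated fluorescence ratio of peak minus minimum over baseline after agonist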
# TRPC6 act confirm – mouse TRPC6 activator confirmation | shares compounds with TRPC6 inh | AID 488961 | activation, % at 10 µM | 2,800 tested, 11% active | HEK293-TRPC6 membrane potential dye fluorescence, FDSS;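 active means ratio signal rise beyond 5 SD above unstimulated control wells' mean, seen in both duplicate runs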;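 further: plate controls were buffer EC0 wells for no effect and acetylcholine ECmax response for full effect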
# Starred values were filed as active, the others as inactive; i = inactive; nt = no result given. Only some compounds are listed: those with a hit (about 2.3% of all), similar ones and a draw of the others.
SMILES,TRPC4 act,Yeast superoxide,TRPC6 inh,TRPC4 PAM,TRPC4 inh,TRPC6 activator,HEK293 MPD ctr-2,HEK293 MPD ctr 2-2,TRPC4/MOR mod,TRPC4/MOR inh 2,TRPC6 inh conf,TRPC6 act confirm,others
NCCN1C(=O)S/C(=C\c2ccc3c(c2)OCO3)C1=O,i,109.4,-5.42*,i,i,i,i,i,-9.5%*,41.5%*,36.5%*,i,
CC1(C)c2[nH]c3ccccc3c2C[C@H]2C(=O)N(Cc3ccc(F)cc3)C(=O)N21,i,103.4,-5.53*,i,i,i,i,i,-9.0%*,i,i,i,
CCNCCC(=O)N1c2ccccc2Sc2ccc(C(F)(F)F)cc21,i,110.7,-6.1*,i,i,i,i,94.5%*,9.0%*,42.5%*,83.5%*,nt,
Cc1ccsc1CN(C)C(=O)c1cc(S(=O)(=O)N2CCOCC2)ccc1N1CCCC1,nt,105.9,nt,nt,nt,nt,nt,nt,nt,nt,nt,nt,
CCCn1c2c(c(=N)c3c1CCC3)CCC2,i,90.3,-8.06*,i,i,i,nt,nt,nt,nt,i,i,TRPC4 spec 2=77.5%*;TRPC4 spec=-28.2%*;HEK293 MPD ctr 2-1=11.5%*;HEK293 MPD ctr-1=-578.5%*
O=C(c1ccccc1)N1CCN(Cc2ccccc2C(F)(F)F)CC1,i,102.8,i,i,i,11.6*,i,i,18.0%*,i,nt,133.5%*,
O=C1CC(N2CCN(c3ccc(F)cc3)CC2)C(=O)N1c1ccc(F)cc1 (stereo not given),i,100.0,i,i,i,i,nt,nt,nt,nt,nt,nt,
O=C(O)COc1ccccc1Cc1ccccc1,i,94.7,i,i,i,i,nt,nt,nt,nt,nt,nt,
CN(C)C(=O)c1c([N+](=O)[O-])c(C(C)(C)C)nn1C,i,98.0,-6.23*,i,i,i,i,i,i,i,i,i,
CC(C)(C)c1ccc(OC(=O)CN2C(=O)C3C4CCC(C4)C3C2=O)cc1 (stereo not given),i,97.6,-5.86*,i,i,i,i,i,i,i,i,i,
OCCN(CCO)CC(O)CN(c1ccccc1)c1ccccc1 (stereo not given),i,114.5,i,i,i,i,nt,nt,nt,nt,nt,nt,
